According to ChEMBL document CHEMBL4311947, “Discovery of Novel Naphthylphenylketone and Naphthylphenylamine Derivatives as Cell Division Cycle 25B (CDC25B) Phosphatase Inhibitors: Design, Synthesis, Inhibition Mechanism, and in Vitro Efficacy against Melanoma Cell Lines” (J Med Chem, 2019):

Key:
[1] = target: T1, M-phase inducer phosphatase 2 (Homo sapiens, UniProt P30305); assay: Uncompetitive inhibition of N-terminal His6-tagged human CDC25B (377 to 550 residues) expressed in Escherichia coli BL21(DE3) cells using OMFP as substrate by double reciprocal Lineweaver-Burk plot analysis
T1 sequence (P30305 whole entry): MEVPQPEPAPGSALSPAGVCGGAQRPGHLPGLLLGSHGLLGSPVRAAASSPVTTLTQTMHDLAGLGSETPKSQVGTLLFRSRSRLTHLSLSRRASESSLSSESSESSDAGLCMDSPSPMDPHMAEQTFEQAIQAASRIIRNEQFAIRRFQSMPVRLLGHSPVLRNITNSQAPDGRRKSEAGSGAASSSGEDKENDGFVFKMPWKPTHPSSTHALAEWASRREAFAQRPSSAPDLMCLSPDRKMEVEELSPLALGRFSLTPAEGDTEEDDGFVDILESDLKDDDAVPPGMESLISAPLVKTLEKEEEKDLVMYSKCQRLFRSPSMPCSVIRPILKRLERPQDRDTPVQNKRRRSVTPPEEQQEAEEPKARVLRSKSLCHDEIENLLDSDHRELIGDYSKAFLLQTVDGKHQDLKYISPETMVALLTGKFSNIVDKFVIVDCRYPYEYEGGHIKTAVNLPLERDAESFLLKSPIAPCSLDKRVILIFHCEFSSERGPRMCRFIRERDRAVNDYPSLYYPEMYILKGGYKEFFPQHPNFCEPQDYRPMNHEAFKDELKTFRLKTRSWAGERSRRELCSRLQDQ
Summary of the method: (§1)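 Recombinant CDC25 form (15–25 nM) in 20 mM Tris-HCl pH 7.8, 0.5 mM TCEP, 1% (v/v) DMSO, with or without inhibitor. Reaction started with 0.5–25 µM OMFP; O-methylfluorescein formation followed continuously at 30°C (ex 485/em 530 nm). Initial rates (AU/min) analysed in Lineweaver-Burk plots for Vmax, KM and mechanism; Ki averaged from at least three independent experiments, only roughly estimated for mixed inhibition.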

[2] = target: T2, M-phase inducer phosphatase 1 (Homo sapiens, UniProt P30304); assay: Inhibition of N-terminal His6-tagged human CDC25A (336 to 508 residues) expressed in Escherichia coli BL21(DE3) cells using OMFP as substrate by double reciprocal Lineweaver-Burk plot analysis; summary of the method: as §1
T2 sequence (P30304 whole entry): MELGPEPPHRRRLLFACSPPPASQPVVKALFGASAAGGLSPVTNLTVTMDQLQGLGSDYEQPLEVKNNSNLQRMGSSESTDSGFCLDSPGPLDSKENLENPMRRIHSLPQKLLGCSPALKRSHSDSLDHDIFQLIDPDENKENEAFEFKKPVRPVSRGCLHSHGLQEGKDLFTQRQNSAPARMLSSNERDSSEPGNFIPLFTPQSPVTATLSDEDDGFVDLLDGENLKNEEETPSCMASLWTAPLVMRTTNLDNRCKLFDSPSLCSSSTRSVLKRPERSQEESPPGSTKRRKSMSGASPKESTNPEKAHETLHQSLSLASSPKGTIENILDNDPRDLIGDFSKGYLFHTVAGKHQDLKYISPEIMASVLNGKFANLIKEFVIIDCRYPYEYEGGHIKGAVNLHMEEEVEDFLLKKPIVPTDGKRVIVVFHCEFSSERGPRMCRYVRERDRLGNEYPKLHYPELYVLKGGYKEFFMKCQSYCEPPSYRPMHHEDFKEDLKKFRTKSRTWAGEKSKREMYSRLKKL

[3] = target: T3, M-phase inducer phosphatase 3 (Homo sapiens, UniProt P30307); assay: Inhibition of N-terminal His6-tagged human CDC25C (280 to 454 residues) expressed in Escherichia coli BL21(DE3) cells using OMFP as substrate by double reciprocal Lineweaver-Burk plot analysis; summary of the method: as §1
T3 sequence (P30307 whole entry): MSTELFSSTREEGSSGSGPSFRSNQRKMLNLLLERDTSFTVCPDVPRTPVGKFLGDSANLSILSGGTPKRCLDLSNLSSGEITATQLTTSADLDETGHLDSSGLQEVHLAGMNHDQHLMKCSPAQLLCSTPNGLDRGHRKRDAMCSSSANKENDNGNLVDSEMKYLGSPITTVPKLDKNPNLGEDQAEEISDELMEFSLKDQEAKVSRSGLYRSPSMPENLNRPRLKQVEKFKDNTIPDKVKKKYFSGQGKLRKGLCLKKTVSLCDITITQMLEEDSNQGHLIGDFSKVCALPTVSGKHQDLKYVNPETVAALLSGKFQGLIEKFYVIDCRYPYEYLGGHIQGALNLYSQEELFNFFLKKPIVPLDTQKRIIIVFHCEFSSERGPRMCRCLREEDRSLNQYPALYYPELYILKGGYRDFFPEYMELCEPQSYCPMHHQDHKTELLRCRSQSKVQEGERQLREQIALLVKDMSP

Q: For `CCOC(=O)c1cccc(Nc2cc(OC)cc3ccccc23)c1`, which Ki [1] is on record?
A: Its Ki is 8.5 µM.

Q: And the Ki [2]?
A: The Ki was 3 µM.

Q: What about the Ki [3] of the same compound?
A: Its Ki is 1.9 µM.
